Experimental data reported in ChEMBL document CHEMBL5042515, “Design and Evaluation of a Novel Peptide-Drug Conjugate Covalently Targeting SARS-CoV-2 Papain-like Protease” (J Med Chem, 2022).
pIC50: −log10 of the molar value. The source made the active and inactive calls. The calls are words filed in the database; no cut-off is given here. *1 amine or outer side, *2 acyl side, *3 side chain or, on linkers, in order; H or OH if unused. Where a SMILES comes first, the peptide text is derived from it. Bridges are numbered along the chain shown (N, C = ends). [ ]: non-standard residue; d: D form. The star is where a group is joined. Met(S-mXyl) = C[S+](CC[C@H](N[*:1])C(=O)[*:2])Cc1cccc(C[*:3])c1; 5FAM = O=C1OC2(c3ccc(O)cc3Oc3cc(O)ccc32)c2ccc(C(=O)*)cc21; X2 = C[S+](CC[C@@H](N[*:1])C(=O)[*:2])Cc1cccc(C[*:3])c1; X1 = Cc1ccc(N*)cc1C(=O)NC(C)c1cccc2ccccc12

How the values were obtained:
[1] = test system: Severe acute respiratory syndrome coronavirus 2; test: Inhibition of SARS-CoV-2 PLpro using LRGG-ACC as substrate at <=1000 uM preincubated for 60 mins followed by substrate addition and measured for 30 mins by enzymatic assay; settings: dose microM <=1000, time 90.0 min
In short: (§1)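 Recombinant His-tagged SARS-CoV-2 PLpro (E. coli BL21(DE3), Ni-NTA then gel filtration) at 0.1 μM, preincubated 1 h at 37 °C with inhibitor diluted from 800 μM. Buffer: 50 mM HEPES pH 7.4, 0.1 mg/mL BSA, 5 mM DTT. Ac-LRGG-ACC substrate at 1 μM final. Fluorescence read at ex 355/em 460 nm for 30 min, at least three times; IC50 from curve fitting.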

[2] = test system: Severe acute respiratory syndrome coronavirus 2; test: Binding affinity to SARS-CoV-2 PLpro assessed as covalent bond formation at 10 uM incubated for 1 hr by SDS-PAGE analysis
In short: (§2)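 FAM-labeled peptides (10 μM) incubated with purified SARS-CoV-2 PLpro (5 μM) in PBS for 1 h. Covalent adduct detected by SDS gel analysis.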

[3] = test system: Severe acute respiratory syndrome coronavirus 2; test: Binding affinity to SARS-CoV-2 PLpro assessed as covalent bond formation at Cys111 at 10 uM incubated for 1 hr by SDS-PAGE analysis
HEK293T = test: Covalent binding affinity to SARS-CoV-2 PLpro spiked in HEK293T cells lysate at 10 uM incubated for 1 hr by SDS gel analysis; format: subcellular; settings: Severe acute respiratory syndrome coronavirus 2
In short: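 293T cell lysate (300 μg protein) spiked with PLpro (5 μM), then treated with 10 μM FAM-labeled peptide. Labeling read as fluorescent bands on gel.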

[4] = test system: Severe acute respiratory syndrome coronavirus 2; test: Covalent binding affinity to SARS-CoV-2 PLpro Cys111 at 30 uM for 4 hrs by In-gel trypsin digestion based MS-MS analysis
In short: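 Peptide (30 μM) with PLpro (5 μM) in Tris buffer, 37 °C, 4 h. Conjugate band excised from 15% SDS-PAGE, destained with ammonium bicarbonate/acetonitrile and trypsin-digested overnight at 16 °C. Peptides extracted in 50% acetonitrile/0.5% formic acid for MS/MS mapping of the modified residue.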

HEK-293T [5] = test: Antiviral activity against HEK293T cells co-transfected with plasmids encoding Myc-tagged ISG15, E1/E2/E3 ubiquitin ligases, SARS-CoV-2 PLpro fused with EGFP assessed as recovery of intracellular ISGylation level incubated for 24 hrs by immunoblot analysis; format: functional, cell-based; settings: Homo sapiens
In short: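 HEK293T cells co-transfected with Myc-ISG15, E1/E2/E3 ligases and EGFP-fused SARS-CoV-2 PLpro, then kept 24 h at 37 °C in DMEM with 5% FBS plus conjugate. Lysates BCA-normalised, 30 μg per lane. Western blot probed with anti-ISG15, anti-GFP and anti-GAPDH (1:1000), ECL detection.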

[6] = test system: Severe acute respiratory syndrome coronavirus 2; test: Covalent binding affinity to SARS-CoV-2 PLpro by SDS-PAGE analysis
[7] = Inhibition of SARS-CoV-2 PLpro using LRGG-ACC as substrate preincubated for 60 mins followed by substrate addition and measured for 30 mins by enzymatic assay; parameters: species or system Severe acute respiratory syndrome coronavirus 2; in short: as §1
[8] = Drug uptake in human HeLa cells at 10 uM for 4 hrs by tryphan blue staining based flow cytometry relative to control; format: ADME, cell-based
HEK-293T [9] = test: Cytotoxicity against HEK293T cells assessed as inhibition of cell growth at 1.56 to 100 uM incubated for 24 hrs by MTT assay; format: toxicity, cell-based; settings: human, dose 1.56-100 µM
In short: (§3)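 A549 (RPMI-1640) or 293T (DMEM) cells with 10% FBS, plated overnight, then treated 24 h at 1.56–100 μM in medium with 5% FBS. MTT (5 mg/mL reagent) added for 4 h at 37 °C, dissolved in DMSO, absorbance read at 490 nm. DMSO-only control; at least three independent measurements.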

[10] = Hemolytic activity against mouse erythrocyte at 0 to 60 uM for 1.5 hrs by microplate reader analysis; format: toxicity, cell-based; settings: dose 0-60 µM
In short: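 Fresh mouse erythrocytes washed and resuspended in PBS at 10^8/mL, then exposed to serial dilutions starting at 60 μM for 1.5 h at 37 °C. Supernatant hemoglobin read by absorbance. 0.1% Triton X-100 used as 100% control and PBS as blank; % hemolysis calculated relative to both.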

[11] = biological target: Replicase polyprotein 1ab (Middle East respiratory syndrome-related coronavirus (isolate UnitedKingdom/H123990006/2012) (Betacoronavirus England 1) (Humancoronavirus EMC)) (UniProt K9N7C7); test: Inhibition of MERS PLpro using LRGG-ACC as substrate upto 1000 uM preincubated for 60 mins followed by substrate addition and measured for 30 mins by enzymatic assay; settings: dose microM <=1000, time 90.0 min
[12] = test system: Severe acute respiratory syndrome coronavirus 2; test: Covalent binding affinity to SARS-CoV-2 PLpro assessed as reaction efficiency at 0 to 25 uM for 2 hrs by SDS-PAGE analysis; settings: dose 0-25 µM
In short: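 Purified SARS-CoV-2 PLpro (5 μM) incubated with peptide at 0, 2.5, 5, 10, 15, 20 and 25 μM in PBS (pH 7.4, 37 °C). Conjugation resolved on 15% SDS-PAGE.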

HEK-293T [13] = test: Antiviral activity in HEK293T cells co-transfected with plasmids encoding Renilla luciferase, Firefly luciferase is driven by IFN-beta promoter, MAVS assessed as recovery of suppressed IFN-beta promoter activity at 10 to 100 uM by Dual-Luciferase reporter assay relative to control; format: functional, cell-based; settings: Homo sapiens, dose 10-100 µM
In short: (§4)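 HEK293T cells co-transfected with Renilla luciferase reference, IFN-β promoter-driven firefly luciferase, MAVS and SARS-CoV-2 PLpro, then treated with conjugate. Activity scaled to the ISG15-plasmid positive control set as 100%; blank plasmid as negative control; unpaired two-tailed t-test.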

A549 = test: Cytotoxicity against human A549 cells assessed as inhibition of cell growth at 1.56 to 100 uM incubated for 24 hrs by MTT assay; format: toxicity, cell-based; settings: a549, 24 h, dose 1.56-100 µM; in short: as §3
[14] = test system: Severe acute respiratory syndrome-related coronavirus; test: Inhibition of SARS-CoV PLpro using LRGG-ACC as substrate at <=1000 uM preincubated for 60 mins followed by substrate addition and measured for 30 mins by enzymatic assay; settings: dose microM <=1000, time 90.0 min
[15] = test system: Severe acute respiratory syndrome coronavirus 2; test: Covalent binding affinity to SARS-CoV-2 PLpro assessed as reaction efficiency at 10 uM and incubated for 0.5 to 4 hrs by SDS-PAGE analysis; settings: time 0.5-4 hrs, TDE = time-dependent effect
In short: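 Peptide (10 μM) with purified SARS-CoV-2 PLpro (5 μM) in PBS, pH 7.4, 37 °C, sampled at 0.5, 1, 2, 3 and 4 h. Conjugate band resolved on 15% SDS-PAGE.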

HEK-293T [16] = test: Antiviral activity in HEK293T cells co-transfected with plasmids encoding Renilla luciferase, Firefly luciferase is driven by IFN-beta promoter, MAVS assessed as recovery of suppressed IFN-beta promoter activity at 100 uM by Dual-Luciferase reporter assay; format: functional, cell-based; settings: Homo sapiens; in short: as §4
[17] = test system: Severe acute respiratory syndrome coronavirus 2; test: Covalent binding affinity to SARS-CoV-2 PLpro assessed as reaction efficiency at 10 uM for 1 hr by SDS-PAGE analysis; in short: as §2
[18] = Inhibition of SARS-CoV PLpro using LRGG-ACC as substrate preincubated for 60 mins followed by substrate addition and measured for 30 mins by enzymatic assay; parameters: species or system Severe acute respiratory syndrome-related coronavirus

## C[S+]1CC[C@H](N)C(=O)N[C@@H](CCCNC(=N)N)C(=O)NCC(=O)NCC(=O)N[C@H](C(=O)O)CSCc2cccc(c2)C1 (stereo partly drawn) (H-[Met(S-mXyl)]RGGC-OH; thioether 1-5)
[1]
  inhibition: inactive
[2]
  Activity: Active

## CC(C)C[C@@H]1NC(=O)[C@@H](N)CC[S+](C)Cc2cccc(c2)CSC[C@@H](C(=O)O)NC(=O)CNC(=O)[C@H](CCCNC(=N)N)NC1=O (stereo partly drawn) (H-[Met(S-mXyl)]LRGC-OH; thioether 1-5)
[1]
  inhibition: inactive

## CC(C)C[C@H](N)C(=O)N[C@@H](CCCNC(=N)N)C(=O)NCC(=O)NCC(=O)N[C@H]1CSCc2cccc(c2)C[S+](C)CC[C@@H](C(=O)O)NC(=O)[C@H](C)NC(=O)[C@H](C)NC(=O)[C@H](C)NC1=O (stereo partly drawn) (H-LRGGCAAA[Met(S-mXyl)]-OH; thioether 5-9)
[1]
  inhibition: inactive
[3]
  Activity: Active
[2]
  Activity: Active

## Cc1ccc(NC(=O)CC[C@H](NC(=O)c2ccc3c(c2)C(=O)OC32c3ccc(O)cc3Oc3cc(O)ccc32)C(=O)N[C@H]2CC[S+](C)Cc3cccc(c3)CSC[C@@H](C(=O)O)NC(=O)CNC(=O)[C@H](CCCNC(=N)N)NC(=O)[C@H](CC(C)C)NC2=O)cc1C(=O)NC(C)c1cccc2ccccc12 (stereo partly drawn) (5FAM-E(X1)[Met(S-mXyl)]LRGC-OH; thioether 2-6)
HEK293T
  Activity: Active

## CC(C)C[C@H](N)C(=O)N[C@@H](CCCNC(=N)N)C(=O)NCC(=O)NCC(=O)N[C@H]1CC[S+](C)Cc2cccc(c2)CSC[C@@H](C(=O)O)NC(=O)[C@H](C)NC(=O)[C@H](C)NC(=O)[C@H](C)NC1=O (stereo partly drawn) (H-LRGG[Met(S-mXyl)]AAAC-OH; thioether 5-9)
[1]
  inhibition: inactive
[2]
  Activity: Active

## Cc1ccc(NC(=O)CC[C@H](N)C(=O)N[C@H]2CSCc3cccc(c3)C[S+](C)CC[C@@H](C(=O)O)NC(=O)CNC(=O)[C@H](CCCNC(=N)N)NC(=O)[C@H](CC(C)C)NC2=O)cc1C(=O)NC(C)c1cccc2ccccc12 (stereo partly drawn) (H-E(X1)CLRG[Met(S-mXyl)]-OH; thioether 2-6)
[4]
  Activity: Active
HEK-293T [5]
  Activity: Dose-Dependent Effect
[6]
  Activity: Active
[7]
  pIC50: 5.06
[8]
  Drug uptake: Active
HEK-293T [9]
  Activity: Non-Toxic
[10]
  Activity: Non-Toxic
[11]
  inhibition: inactive
[12]
  Activity: Dose-Dependent Effect
HEK-293T [13]
  Activity: Dose-Dependent Effect
A549
  Activity: Non-Toxic
[14]
  inhibition: Active

## CC(C)C[C@H](N)C(=O)N[C@H]1CC[S+](C)Cc2cccc(c2)CSC[C@@H](C(=O)O)NC(=O)CNC(=O)CNC1=O (stereo partly drawn) (H-L[Met(S-mXyl)]GGC-OH; thioether 2-5)
[1]
  inhibition: inactive

## Cc1ccc(NC(=O)CC[C@H](NC(=O)c2ccc3c(c2)C(=O)OC32c3ccc(O)cc3Oc3cc(O)ccc32)C(=O)N[C@H]2CSCc3cccc(c3)C[S+](C)CC[C@@H](C(=O)O)NC(=O)CNC(=O)[C@H](CCCNC(=N)N)NC(=O)[C@H](CC(C)C)NC2=O)cc1C(=O)NC(C)c1cccc2ccccc12 (stereo partly drawn) (5FAM-E(X1)CLRG[Met(S-mXyl)]-OH; thioether 2-6)
HEK293T
  Activity: Active

## CC(C)C[C@@H]1NC(=O)[C@@H](N)CSCc2cccc(c2)C[S+](C)CC[C@@H](C(=O)O)NC(=O)CNC(=O)[C@H](CCCNC(=N)N)NC1=O (stereo partly drawn) (H-CLRG[Met(S-mXyl)]-OH; thioether 1-5)
[1]
  inhibition: inactive
[3]
  Activity: Active
[2]
  Activity: Active

## Cc1ccc(NC(=O)CC[C@H](N)C(=O)N[C@H]2CC[S+](C)Cc3cccc(c3)CSC[C@@H](C(=O)O)NC(=O)CNC(=O)[C@H](CCCNC(=N)N)NC(=O)[C@H](CC(C)C)NC2=O)cc1C(=O)NC(C)c1cccc2ccccc12 (stereo partly drawn) (H-E(X1)[Met(S-mXyl)]LRGC-OH; thioether 2-6)
HEK-293T [5]
  Activity: Dose-Dependent Effect
[15]
  Activity: Tde
HEK-293T [16]
  Activity: inactive
[6]
  Activity: Active
[7]
  pIC50: 5.13
[8]
  Drug uptake: Active
HEK-293T [9]
  Activity: Non-Toxic
[10]
  Activity: Non-Toxic
[17]
  Activity: Active
[11]
  inhibition: inactive
[12]
  Activity: Dose-Dependent Effect
[18]
  pIC50: 5.46
A549
  Activity: Non-Toxic

## CC(C)C[C@H](N)C(=O)N[C@H]1CSCc2cccc(c2)C[S+](C)CC[C@H](C(=O)O)NC(=O)CNC(=O)CNC1=O (stereo partly drawn) (H-LCGG[X2]-OH; thioether 2-5)
[1]
  inhibition: inactive

## Cc1ccc(NC(=O)CC[C@H](N)C(=O)N[C@@H](CC(C)C)C(=O)N[C@@H](CCCNC(=N)N)C(=O)NCC(=O)NCC(=O)O)cc1C(=O)NC(C)c1cccc2ccccc12 (stereo partly drawn) (H-E(X1)LRGG-OH)
[6]
  Activity: inactive
[7]
  pIC50: 4.81
[8]
  Drug uptake: Active
[11]
  inhibition: inactive
[14]
  inhibition: inactive

## Cc1ccc(N)cc1C(=O)NC(C)c1cccc2ccccc12 (stereo not drawn)
HEK-293T [9]
  Activity: Non-Toxic
[10]
  Activity: Non-Toxic
[11]
  inhibition: inactive
[18]
  pIC50: 5.59
A549
  Activity: Non-Toxic

## C[S+]1CC[C@@H](C(=O)O)NC(=O)CNC(=O)CNC(=O)[C@H](CCCNC(=N)N)NC(=O)[C@@H](N)CSCc2cccc(c2)C1 (stereo partly drawn) (H-CRGG[Met(S-mXyl)]-OH; thioether 1-5)
[1]
  inhibition: inactive
[3]
  Activity: Active
[2]
  Activity: Active
